High-throughput results as filed in PubChem BioAssay.
This is one part of a sample in which hits are shown more often than they occur.
T cruzi HTS = intracellular Trypanosoma cruzi inhibition. intracellular Trypanosoma cruzi in host cells, plate reader. activity score (inhibition), % at 5.01 µM. hit rate 4.9% among 22,000. AID 651903; in the data active = activity score above about 55%; inconclusive = no clear call, values can overlap the other calls;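 also: parasites and compound incubated about four days before reading; 0% = median of neutral control wells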
A1 apoptosis 2 = blocks A1, raising caspase activity; MEF A1-2A-BIM cells, caspase-Glo luminescence, 3 h; percent of clofoctol response, DMSO zero; caspase activation, % (concentration not given with the values); 24,000 tested, under 10 active; AID 2465; in the data active = caspase activation above about 5.9%; inconclusive = no clear call, values can overlap the other calls; inactive = below about 2.2%
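Material: mouse embryonic fibroblasts co-expressing A1 and BIM (A1-2A-BIM), primed for A1 dependence / Quantity: 2500 cells/well / Buffer or medium: RPMI-1640 growth medium with 10% FBS / Doses: 50 nL compound per well, pinned / Schedule: 3 h compound exposure at 37 °C / Signal: Caspase-Glo luminescence (DEVD substrate) / Measure: Caspase-3/7 activation, seen as rise in luminescence signal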
INS-1E rescue = preserves ATP levels in cytokine-treated INS-1E cells; INS-1E cytokine-induced death, ATP luminescence, 48 h; normalised: neutral wells 0, positive control 100; protection from cytokine-induced ATP loss, % at 10 µM; hit rate 0.1% among 20,000;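 active = mean replicate protection from cytokine-induced ATP loss at least 50% and at least 75% of replicates each reaching 50%; inconclusive = meets only one of the two criteria, mean or replicate share; inactive = fails both the mean and replicate share criteria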
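Test system: INS-1E rat cells | Quantity: 8000 cells per well | Medium: Phenol-red-free RPMI with 5% fetal bovine serum | Reagent: Cytokine cocktail of IFN-γ, TNF-α and IL-1β | Doses: One compound concentration, pin transfer | Timing: 48 h co-treatment, 10 min post-lysis read | Technique: Luminescent ATP assay (CellTiter-Glo)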
* hit, by the source's call; ? = inconclusive; . = not tested or not shown.

SMILES | T cruzi HTS | A1 apoptosis 2 | INS-1E rescue
O=C(CCCCCCC(=O)Nc1ccccc1O)N/N=C/c1cc(Br)cc(Br)c1O | 34 | 0 | 5
Cc1ccc(S(=O)(=O)N(c2cccc(N=[N+]=[N-])c2)S(=O)(=O)c2ccc(C)cc2)cc1 | . | 0 | .
C[C@H](CO)N1C[C@H](C)[C@H](CN(C)S(=O)(=O)c2ccc(Cl)cc2)Oc2ccc(NS(=O)(=O)c3ccccc3)cc2C1=O | 62* | . | .
C[C@@H]1CN([C@H](C)CO)C(=O)c2cc(NC(=O)Nc3ccc(C(F)(F)F)cc3)ccc2O[C@H]1CN(C)Cc1ccc(-c2ccccc2)cc1 | 86* | 0 | -68
COc1ccc(O)c(/C=N/NC(=O)CCCCCC(=O)Nc2ccccc2O)c1 | 4 | . | 8
C=CC[C@]1(C(=O)NCCN2CCOCC2)COC(c2ccc(OCCCO)cc2)=N1 | . | -1 | .
COc1ccc(S(=O)(=O)Nc2ccc3c(c2)CC(=O)N([C@H](C)CO)C[C@@H](C)[C@@H](CN(C)S(=O)(=O)c2ccc(Cl)cc2)O3)cc1 | 60* | 1 | 14
C[C@H]1CN([C@@H](C)CO)C(=O)c2cccc(NC(=O)c3ccncc3)c2O[C@@H]1CN(C)Cc1ccc(Oc2ccccc2)cc1 | 78* | -1 | -14
COc1ccc(NC(=O)N(C)C[C@@H]2Oc3ncc(C#Cc4ccc(C(F)(F)F)cc4)cc3C(=O)N([C@H](C)CO)C[C@@H]2C)cc1 | 83* | 0 | .
CCCNc1ncnc2ccccc12 | . | 0 | .
C[C@@H]1CN([C@@H](C)CO)C(=O)c2cc(NS(=O)(=O)c3ccc(F)cc3)ccc2O[C@H]1CN(C)S(=O)(=O)c1ccccc1 | 7 | -1 | -10
Cc1noc(C)c1S(=O)(=O)Nc1ccc2c(c1)CC(=O)N([C@@H](C)CO)C[C@H](C)[C@H](CN(C)Cc1ccc(-c3ccccc3)cc1)O2 | 19 | -1 | -12
C[C@H]1CN([C@@H](C)CO)C(=O)c2cc(N(C)C)ccc2O[C@H]1CN(C)S(=O)(=O)c1ccccc1 | 11 | 0 | -29
O=C(CCCCCCC(=O)Nc1ccccc1O)N/N=C/c1cccc(Oc2ccccc2)c1 | 13 | . | 11
O=C(O)CCCCCCC(=O)N/N=C/c1ccc(O)cc1Br | -15 | -1 | 3
C[C@@H]1CCCCO[C@@H](CN(C)Cc2ccccc2)[C@H](C)CN([C@@H](C)CO)C(=O)c2cc(NC(=O)Nc3cccc4ccccc34)ccc2O1 | . | -1 | .
Cc1ccc(S(=O)(=O)Nc2ccc3c(c2)C(=O)N([C@H](C)CO)C[C@@H](C)[C@H](CN(C)Cc2ccncc2)OCCCC[C@H](C)O3)cc1 | . | 0 | .
O=C(CCCCCC(=O)Nc1ccccc1O)N=NC=C1C=CN(O)C=C1 | . | -1 | .
O=C(NO)c1cccc(C(=O)N/N=C/c2ccc(-c3ccccc3)cc2)c1 | -3 | . | -3
C[C@@H]1CN([C@@H](C)CO)C(=O)c2cc(NS(=O)(=O)c3ccc(F)cc3)ccc2O[C@@H]1CN(C)Cc1ccc(Oc2ccccc2)cc1 | 3 | . | -33
C[C@H]1CN([C@@H](C)CO)C(=O)Cc2cc(NC(=O)Cc3ccccc3)ccc2O[C@H]1CN(C)Cc1ccc(-c2ccccc2)cc1 | 47 | 1 | -15
COc1ccc(COCC23N=C4SCc5ccccc5CN4[C@H](c4ccccc4O2)[C@H]3CO[Si](C)(C)C(C)(C)C)cc1 | . | 1 | .
O=C(N/N=C/c1ccc(OCc2ccccc2)cc1O)c1ccccn1 | . | -8 | .
[N-]=[N+]=Nc1ccccc1C[C@@]1(C(=O)NCC(O)CO)N=C(c2ccc(OCCCO)cc2)O[C@@H]1c1ccccc1 (stereo partly specified) | . | -1 | .
C[C@@H]1CN([C@H](C)CO)C(=O)c2cccc(NC(=O)c3ccncc3)c2O[C@@H]1CN(C)Cc1ccc(C(F)(F)F)cc1 | -1 | 0 | -5
C[C@@H]1CN([C@H](C)CO)C(=O)Cc2cc(NC(=O)CCC(F)(F)F)ccc2O[C@H]1CN(C)Cc1ccc(C(F)(F)F)cc1 | 49 | . | -7
C[C@H]1CN([C@@H](C)CO)C(=O)c2cccc(NC(=O)Nc3ccc(C(F)(F)F)cc3)c2O[C@H]1CN(C)C(=O)Nc1ccc(F)cc1 | 60* | 0 | -57
C[C@@H]1CN([C@H](C)CO)C(=O)Cc2cc(NC(=O)Nc3ccc(F)cc3)ccc2O[C@H]1CN(C)Cc1ccc2c(c1)OCO2 | 7 | 0 | -2
C[C@@H]1CN([C@H](C)CO)C(=O)c2cccc(NC(=O)Nc3ccccc3)c2O[C@@H]1CN(C)Cc1ccc(C(=O)Nc2ccccc2N)cc1 | 70* | 1 | 17
